# IDH1 R132H inh: IDH1 R132H (human) inhibition. O75874. IDH1 R132H reductase, diaphorase/resazurin fluorescence, 60 min. inhibition, % at 10 µM. actives 0.18% (n = 70,000); in the data active means inhibition above about 34%; inconclusive means no clear call, values can overlap the other calls; inactive means below about 11%;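 further: 0% = DMSO and 100% = no enzyme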
# Target sequence (O75874 whole entry R132H): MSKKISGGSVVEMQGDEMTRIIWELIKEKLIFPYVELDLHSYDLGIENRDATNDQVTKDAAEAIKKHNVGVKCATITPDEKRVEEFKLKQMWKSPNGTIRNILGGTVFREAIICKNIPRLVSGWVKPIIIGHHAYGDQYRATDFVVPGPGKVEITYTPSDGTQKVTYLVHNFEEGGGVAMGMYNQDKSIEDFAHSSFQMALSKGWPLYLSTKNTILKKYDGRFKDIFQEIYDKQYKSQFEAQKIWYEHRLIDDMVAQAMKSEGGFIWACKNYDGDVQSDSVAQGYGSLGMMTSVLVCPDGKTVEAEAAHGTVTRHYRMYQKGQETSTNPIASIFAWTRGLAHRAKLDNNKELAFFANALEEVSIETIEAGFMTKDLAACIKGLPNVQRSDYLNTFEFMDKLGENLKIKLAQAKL
# GASC1 inh: KDM4C (human) demethylase inhibition; inhibition, % at 12.5 µM; actives 0.15% (n = 96,000); AID 720574; GST-KDM4C 2-372, H3K9me3 peptide, LANCE TR-FRET; Q9H3R0;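 active means mean replicate inhibition above about 25%, with at least 55% of replicates also reaching it, limit read from the data, passing the limit was not always enough; inconclusive means only one of those two conditions met; inactive means neither condition met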
#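 System – N-terminal GST-fused human GASC-1 (KDM4C) fragment, residues 2-372 · Input – enzyme final amount 10 nM · Technique – LANCE TR-FRET, Eu antibody, ULight-streptavidin, EDTA, ex 340 nm, em 618/671 nm · Medium – HEPES buffer, pH 7.5, plus ascorbate · Incubation – enzyme reaction 30 min, then detection 60 min, both room temperature · Reagent – H3K9me3 peptide with Fe(II)/2OG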
# T cruzi growth-1: T. cruzi proliferation inhibition | T. cruzi beta-gal in NIH3T3, GalScreen luminescence, 90 h | inhibition, % at 8.34 µM | actives 5.9% (n = 77,000) | AID 624255;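 active means mean inhibition above about 93%, with at least 55% of replicates each passing it, limit read from the data, passing the limit was not always enough; inconclusive means only one of those two conditions holds; inactive means neither condition holds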
# T cruzi growth-2: Trypanosoma cruzi proliferation inhibition | shares compounds with T cruzi growth-1 | T. cruzi beta-gal in NIH3T3, GalScreen luminescence, 90 h | inhibition, % at 8.35 µM | actives 72% (n = 5,600) | AID 651739;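 active means mean replicate inhibition above about 95% and at least 55% of replicates individually reaching it, limit read from the data; inconclusive means only one of the two criteria is met; inactive means neither criterion is met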
# T cruzi growth-3: Trypanosoma cruzi proliferation inhibition | inhibition, % at 2.09 µM | actives 21% (n = 5,600) | shares compounds with T cruzi growth-1 | T. cruzi beta-gal in NIH3T3, GalScreen luminescence, 90 h;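 active means mean inhibition above about 95%, with at least 55% of replicates also reaching it, limit read from the data; inconclusive means meets just one of the two conditions; inactive means meets neither condition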;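 further: plate controls were neutral control median for no effect and positive control median for full effect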
# NIH3T3 tox: cytotoxicity in mouse NIH/3T3 fibroblasts; NIH/3T3 viability, CellTiter-Glo ATP luminescence, 90 h; shares compounds with T cruzi growth-1; actives 14% (n = 5,600); cytotoxicity (signal decrease), % at 8.35 µM;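 active means mean signal decrease across replicates above about 35% based on untreated-well scatter, with enough replicates individually passing, limit read from the data; inconclusive means no rule stated though some were filed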;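 further: 0% = median of neutral control wells and 100% = median of positive control wells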
# NIH3T3 tox 2: cytotoxicity in mouse NIH/3T3 fibroblasts. inhibition, % at 24.9 µM. NIH/3T3 viability, CellTiter-Glo ATP luminescence, 90 h. AID 651744. shares compounds with T cruzi growth-1. actives 56% (n = 5,600);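 active means mean loss of cell viability signal at or above a set limit, and enough replicates individually reaching it; inconclusive means meets only the mean limit or only the replicate share; inactive means meets neither condition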;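 further: 0% = median of neutral control wells and 100% = median of positive control wells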
# * marks the source's active call; other numbers are inactive results; ? = inconclusive; . = no result given. The entries come from a sample that favours hits as a whole.
SMILES,IDH1 R132H inh,GASC1 inh,T cruzi growth-1,T cruzi growth-2,T cruzi growth-3,NIH3T3 tox,NIH3T3 tox 2
C[C@@H]1CCCCO[C@@H](CN(C)CC2CC2)[C@@H](C)CN([C@H](C)CO)C(=O)c2cc(NS(=O)(=O)c3ccc(Cl)cc3)ccc2O1,3,-2,28,.,.,.,.
OC[C@@H]1[C@H](c2ccc(C#CC3CC3)cc2)[C@H]2CN(CCC(F)(F)F)CCCCN12,.,.,105*,108*,?,29,104*
COc1cccc(NC(=O)N(C)C[C@H]2Oc3cc(C#Cc4ccccc4)ccc3S(=O)(=O)N([C@H](C)CO)C[C@@H]2C)c1,-2,.,94*,113*,89,24,21
COc1ccccc1NC(=O)N(C)C[C@@H]1Oc2ncc(C#CCC(C)C)cc2C(=O)N([C@@H](C)CO)C[C@H]1C,-3,0,104*,106*,63,-5,3
C[C@@H]1CN([C@@H](C)CO)C(=O)c2cc(NC(=O)Nc3cccc4ccccc34)ccc2O[C@@H](C)CCCCO[C@H]1CN(C)C(=O)C1CCCCC1,.,-1,46,.,.,.,.
C[C@H](CO)N1C[C@H](C)[C@@H](CN(C)Cc2ccc(Cl)c(Cl)c2)Oc2ccc(NC(=O)Cc3ccccc3)cc2C1=O,.,0,107,.,.,.,.
O=C(CCS(=O)(=O)c1ccc(Br)s1)NC(c1ccccc1)c1ccccc1,1,.,.,.,.,.,.
C[C@H](CO)N1C[C@H](C)[C@H](CN(C)Cc2ccc3c(c2)OCO3)Oc2ccc(NC(=O)Nc3ccc(C(F)(F)F)cc3)cc2CC1=O,-4,-1,97*,109*,104*,19,84*
C/C1=C/CC(=O)[C@@H](C)C[C@H]2OC(=O)C(CO)=C2CC1,0,.,.,.,.,.,.
C[C@@H]1CN([C@H](C)CO)S(=O)(=O)c2ccc(C3=CCCCC3)cc2O[C@H]1CN(C)C(=O)c1ccc(F)cc1,-3,0,109,.,.,.,.
C[C@@H]1CN([C@@H](C)CO)C(=O)c2c(c3ccccc3n2C)-c2ccccc2CO[C@@H]1CN(C)Cc1ccc(O)cc1,.,-1,.,.,.,.,.
C[C@H](O)C#Cc1ccc([C@H]2[C@@H](CO)N3CCCCN(S(=O)(=O)c4ccccc4)C[C@@H]23)cc1,.,0,90,.,.,.,.
Cc1ccc(C(=O)CC(C(=O)c2ccc(C(F)(F)F)cc2)c2cccs2)cc1 (centres undefined),-2,.,.,.,.,.,.
C[C@@H]1CN([C@@H](C)CO)C(=O)c2cc(NC(=O)C3CCCCC3)ccc2O[C@@H](C)CCCCO[C@H]1CN(C)C(=O)Nc1cccc2ccccc12,0,-4,70,.,.,.,.
CCCc1nc(SCC(=O)c2ccccc2Cl)[nH]c(=O)c1C,-1,.,.,.,.,.,.
CC(C)NC(=O)N(C)C[C@@H]1Oc2ccc(NS(=O)(=O)c3ccc(F)cc3)cc2CC(=O)N([C@@H](C)CO)C[C@H]1C,1,0,101,.,.,.,.
C[C@H]1CN([C@@H](C)CO)S(=O)(=O)c2ccc(Br)cc2O[C@@H]1CN(C)C(=O)C1CCCCC1,.,-2,103*,32,-14,-12,42*
O=C(Nc1cc(F)ccc1F)N1CCCCN2[C@H](CO)[C@H](c3ccc(-c4cncnc4)cc3)[C@@H]2C1,.,-3,115*,54,31,23,19
Cn1cnc(CCNC(=O)C[C@@H]2CC[C@H]3[C@@H](COC[C@@H](O)CN3C(=O)C3CC3)O2)c1,.,-2,104*,102*,-25,-23,-23
COc1cccc(C#Cc2cnc3c(c2)C(=O)N([C@H](C)CO)C[C@H](C)[C@H](CN(C)C(=O)C2CCCCC2)O3)c1,.,-5,.,.,.,.,.
C/C=C/c1ccc2c(c1)O[C@@H](CN(C)C(=O)Nc1ccc(F)cc1)[C@H](C)CN([C@@H](C)CO)S2(=O)=O,1,-3,-14,.,.,.,.
Cc1cccc(-n2c(N)cc(=O)nc2SCC(=O)N2c3ccccc3Sc3ccccc32)c1,0,.,.,.,.,.,.
C[C@@H]1CN([C@@H](C)CO)C(=O)c2cc(NC(=O)Nc3ccccc3)ccc2O[C@@H](C)CCCCO[C@@H]1CN(C)Cc1ccc2c(c1)OCO2,.,-2,97*,101*,37,42*,34*
Cc1ccc(-c2nnc(SCc3ccccc3C#N)n2-c2ccccc2)cc1Cl,0,.,.,.,.,.,.
CC(=O)c1ccc(NC(=O)CCn2cnc3ccccc3c2=O)cc1,0,.,.,.,.,.,.

# From PubChem BioAssay
